# Results from the M2OR odorant receptor database.
# Target: T1, OR1G1 (Homo sapiens) (UniProt P47890)
# T1 sequence (whole entry): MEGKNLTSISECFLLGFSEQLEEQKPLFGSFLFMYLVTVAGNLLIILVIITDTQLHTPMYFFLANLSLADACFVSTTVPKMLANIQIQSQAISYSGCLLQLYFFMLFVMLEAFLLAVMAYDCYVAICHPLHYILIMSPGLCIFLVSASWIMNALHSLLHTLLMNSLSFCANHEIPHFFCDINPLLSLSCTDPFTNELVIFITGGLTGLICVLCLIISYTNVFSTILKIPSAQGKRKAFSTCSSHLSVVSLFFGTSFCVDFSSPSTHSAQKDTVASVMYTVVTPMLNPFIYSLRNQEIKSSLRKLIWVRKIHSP
# Settings: stereoisomer not certain
# Method in brief: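 Values were gathered from published papers (main text and supplementary material), with extra details requested from the original authors when needed, and checked for typos and inconsistencies. Each receptor–molecule pair is called responsive (active) if the original authors judged the measured signal statistically different from baseline, and non-responsive (inactive) otherwise. Assay methods varied by source, often transient mammalian cell-line luciferase assays. Recorded details include cell line, G-protein, co-transfected protein and tags.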
row,Structure (SMILES),odorant receptor agonist call
1,CCC=C(C)C(O)CCCCC (centres undefined),inactive
2,CC1CC(C)(c2ccccc2)CO1 (centres undefined),inactive
3,CCCCOC(=O)CCC,inactive
4,CC=Cc1ccc(OC)cc1,active
5,CC(=O)OCc1ccccc1,inactive
6,CCCCCCCC(C)O (centres undefined),active
7,CCCCCCC(=O)OCC,inactive
8,CCCCCC(=O)CC,inactive
9,c1cscn1,active
10,CC(=O)CCC=C(C)C,inactive
11,c1ccc2ncccc2c1,active
12,CCC(=O)C=CC1C(C)=CCCC1(C)C (centres undefined),inactive
13,COc1ccc(C)cc1,inactive
14,CC1CCC(C(C)C)C(=O)C1 (centres undefined),inactive
15,CCCCCCCCCC(=O)OCC,active
16,CSC,inactive
17,CCCCCCCCCC(=O)[O-].[H+],active

row,Structure (SMILES),odorant receptor agonist call
1,CCCCCCC1CCC(=O)O1 (centres undefined),active
2,CC(C)CCCC(C)(C)O,inactive
3,CCCCCCC(=O)CC,active
4,CCCC(=O)OCC,active
5,CCCCCCC(C)O (centres undefined),active
6,OCc1ccccc1,active
7,CC=CC(=O)C1C(C)=CCCC1(C)C (centres undefined),inactive
8,O=C(O)C=Cc1ccccc1,inactive
9,C=CC(C)(CCC=C(C)C)OC(C)=O (centres undefined),inactive
10,CCCCCCCC(=O)OCC,active
11,CC(C)=CCCC(C)=CCO,active
12,CCCCCCO,active
13,CCOC(=O)CC1(C)OCCO1,inactive
14,CCCCCC(=O)OC,inactive
15,CCCCCCCCCCCCO,active
16,Cc1cnccn1,active
17,CC(=O)OCCC(C)C,active
